Source: ChEMBL document CHEMBL4354843, “Structure-Based Design of a Potent and Selective Covalent Inhibitor for SRC Kinase That Targets a P-Loop Cysteine” (J Med Chem, 2020)

Assays:
[1] = target: Serine/threonine-protein kinase Nek5 (Homo sapiens) (UniProt Q6P3R8); test: Binding affinity to wild-type human partial length NEK5 (M1 to M279 residues) expressed in bacterial expression system assessed as residual binding level at 1 uM by Kinomescan method relative to control
[2] = target: Rho-associated protein kinase 1 (Homo sapiens) (UniProt Q13464); test: Binding affinity to wild-type human partial length ROCK1 (M1 to R415 residues) expressed in mammalian expression system assessed as residual binding level at 1 uM by Kinomescan method relative to control
[3] = target: Eukaryotic translation initiation factor 2-alpha kinase 1 (Homo sapiens) (UniProt Q9BQI3); test: Binding affinity to wild-type human partial length EIF2AK1 (Q147 to E603 residues) expressed in mammalian expression system assessed as residual binding level at 1 uM by Kinomescan method relative to control
[4] = target: Homeodomain-interacting protein kinase 4 (Homo sapiens) (UniProt Q8NE63); test: Binding affinity to wild-type human partial length HIPK4 (M1 to V384 residues) expressed in bacterial expression system assessed as residual binding level at 1 uM by Kinomescan method relative to control
Sequence of Homeodomain-interacting protein kinase 4 (Homo sapiens) (Q8NE63 whole entry, the tested form may be a part): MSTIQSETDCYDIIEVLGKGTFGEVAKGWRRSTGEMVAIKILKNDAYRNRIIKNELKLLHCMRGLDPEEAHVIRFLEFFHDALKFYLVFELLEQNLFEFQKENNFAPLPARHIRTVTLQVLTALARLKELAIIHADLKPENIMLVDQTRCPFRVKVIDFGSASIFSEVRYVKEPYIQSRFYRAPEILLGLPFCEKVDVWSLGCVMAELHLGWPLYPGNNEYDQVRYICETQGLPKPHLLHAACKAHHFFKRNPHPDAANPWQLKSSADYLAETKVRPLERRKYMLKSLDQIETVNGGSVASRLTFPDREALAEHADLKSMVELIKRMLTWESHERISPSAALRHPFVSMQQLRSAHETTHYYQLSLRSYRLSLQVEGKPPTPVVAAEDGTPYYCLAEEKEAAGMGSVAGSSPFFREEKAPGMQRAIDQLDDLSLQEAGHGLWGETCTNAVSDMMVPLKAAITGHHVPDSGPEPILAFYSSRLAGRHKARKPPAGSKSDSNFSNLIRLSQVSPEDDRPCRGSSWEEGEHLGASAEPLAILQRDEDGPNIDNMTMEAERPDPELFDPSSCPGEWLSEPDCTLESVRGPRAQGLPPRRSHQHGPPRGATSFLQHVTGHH

[5] = target: Ephrin type-A receptor 1 (Homo sapiens) (UniProt P21709); test: Binding affinity to wild-type human partial length EPHA1 (V588 to I913 residues) expressed in bacterial expression system assessed as residual binding level at 1 uM by Kinomescan method relative to control
Sequence of Ephrin type-A receptor 1 (Homo sapiens) (P21709 whole entry, the tested form may be a part, canonical isoform): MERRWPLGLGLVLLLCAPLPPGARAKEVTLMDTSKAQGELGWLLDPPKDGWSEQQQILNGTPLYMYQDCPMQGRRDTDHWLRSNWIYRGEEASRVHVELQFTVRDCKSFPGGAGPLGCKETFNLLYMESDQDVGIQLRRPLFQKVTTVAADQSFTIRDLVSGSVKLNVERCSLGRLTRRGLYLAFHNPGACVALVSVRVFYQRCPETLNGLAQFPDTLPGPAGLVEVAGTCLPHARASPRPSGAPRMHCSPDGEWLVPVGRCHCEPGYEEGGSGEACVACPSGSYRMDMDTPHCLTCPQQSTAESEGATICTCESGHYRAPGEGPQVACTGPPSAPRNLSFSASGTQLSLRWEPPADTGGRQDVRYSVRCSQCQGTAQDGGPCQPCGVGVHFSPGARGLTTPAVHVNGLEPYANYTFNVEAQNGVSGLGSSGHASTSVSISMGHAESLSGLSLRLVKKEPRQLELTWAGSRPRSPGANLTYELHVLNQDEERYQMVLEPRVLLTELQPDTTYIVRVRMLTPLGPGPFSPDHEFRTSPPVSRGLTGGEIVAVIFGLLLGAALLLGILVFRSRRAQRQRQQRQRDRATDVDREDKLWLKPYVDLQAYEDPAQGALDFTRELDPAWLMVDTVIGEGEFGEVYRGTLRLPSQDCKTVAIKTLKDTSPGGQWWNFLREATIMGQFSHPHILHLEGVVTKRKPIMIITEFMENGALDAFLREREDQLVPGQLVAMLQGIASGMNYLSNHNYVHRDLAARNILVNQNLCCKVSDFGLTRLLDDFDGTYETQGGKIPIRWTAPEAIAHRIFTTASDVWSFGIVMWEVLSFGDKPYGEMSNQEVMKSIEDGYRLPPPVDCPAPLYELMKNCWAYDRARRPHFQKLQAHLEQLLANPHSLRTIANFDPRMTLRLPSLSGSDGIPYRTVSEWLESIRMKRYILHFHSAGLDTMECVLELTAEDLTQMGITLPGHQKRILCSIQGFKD

[6] = system: Phosphatidylinositol 4,5-bisphosphate 3-kinase catalytic subunit alpha isoform (Homo sapiens), P42336 [E545K]; test: Binding affinity to human partial length PIK3CA E545K mutant (R108 to N1068 residues) expressed in mammalian expression system assessed as residual binding level at 1 uM by Kinomescan method relative to control
Sequence of Phosphatidylinositol 4,5-bisphosphate 3-kinase catalytic subunit alpha isoform (Homo sapiens), P42336 [E545K] (P42336 whole entry E545K, the tested form may be a part, canonical isoform): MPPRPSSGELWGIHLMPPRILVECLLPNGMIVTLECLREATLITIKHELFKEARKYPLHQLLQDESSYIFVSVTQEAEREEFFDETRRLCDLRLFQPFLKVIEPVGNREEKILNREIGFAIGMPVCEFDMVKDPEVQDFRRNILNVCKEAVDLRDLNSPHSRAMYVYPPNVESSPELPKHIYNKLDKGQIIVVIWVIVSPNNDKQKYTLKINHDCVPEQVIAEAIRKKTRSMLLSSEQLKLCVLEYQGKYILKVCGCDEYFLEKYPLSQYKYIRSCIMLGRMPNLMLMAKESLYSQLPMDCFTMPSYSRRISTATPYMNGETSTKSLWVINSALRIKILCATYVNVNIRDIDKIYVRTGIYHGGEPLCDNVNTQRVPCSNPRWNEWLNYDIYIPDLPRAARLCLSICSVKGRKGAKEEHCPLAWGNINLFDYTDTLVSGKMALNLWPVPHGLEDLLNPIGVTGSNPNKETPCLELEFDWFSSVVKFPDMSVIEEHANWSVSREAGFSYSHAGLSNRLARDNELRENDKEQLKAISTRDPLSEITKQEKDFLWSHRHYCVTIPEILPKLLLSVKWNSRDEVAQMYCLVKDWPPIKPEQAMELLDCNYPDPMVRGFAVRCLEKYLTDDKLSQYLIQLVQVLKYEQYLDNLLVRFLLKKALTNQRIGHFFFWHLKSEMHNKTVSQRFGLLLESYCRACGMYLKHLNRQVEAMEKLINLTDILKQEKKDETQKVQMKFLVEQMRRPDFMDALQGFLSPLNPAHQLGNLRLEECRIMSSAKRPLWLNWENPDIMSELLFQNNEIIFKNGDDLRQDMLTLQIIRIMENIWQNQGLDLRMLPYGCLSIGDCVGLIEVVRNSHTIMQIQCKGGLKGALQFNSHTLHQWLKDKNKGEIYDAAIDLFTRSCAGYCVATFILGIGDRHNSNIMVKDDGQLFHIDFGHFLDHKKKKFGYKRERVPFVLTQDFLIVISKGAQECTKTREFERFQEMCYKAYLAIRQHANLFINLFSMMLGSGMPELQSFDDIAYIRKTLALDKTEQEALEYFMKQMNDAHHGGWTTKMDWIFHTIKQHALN
In short: (§1)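 KinomeScan active site-directed competition binding panel (468 kinases), compound tested at 1 μM. Result expressed as remaining kinase signal versus DMSO control (percent of control).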

[7] = target: Mitogen-activated protein kinase kinase kinase 7 (Homo sapiens) (UniProt O43318); test: Binding affinity to wild-type human partial length TAK1 (M1 to Q303 residues) expressed in mammalian expression system assessed as residual binding level at 1 uM by Kinomescan method relative to control
Sequence of Mitogen-activated protein kinase kinase kinase 7 (Homo sapiens) (O43318 whole entry, the tested form may be a part): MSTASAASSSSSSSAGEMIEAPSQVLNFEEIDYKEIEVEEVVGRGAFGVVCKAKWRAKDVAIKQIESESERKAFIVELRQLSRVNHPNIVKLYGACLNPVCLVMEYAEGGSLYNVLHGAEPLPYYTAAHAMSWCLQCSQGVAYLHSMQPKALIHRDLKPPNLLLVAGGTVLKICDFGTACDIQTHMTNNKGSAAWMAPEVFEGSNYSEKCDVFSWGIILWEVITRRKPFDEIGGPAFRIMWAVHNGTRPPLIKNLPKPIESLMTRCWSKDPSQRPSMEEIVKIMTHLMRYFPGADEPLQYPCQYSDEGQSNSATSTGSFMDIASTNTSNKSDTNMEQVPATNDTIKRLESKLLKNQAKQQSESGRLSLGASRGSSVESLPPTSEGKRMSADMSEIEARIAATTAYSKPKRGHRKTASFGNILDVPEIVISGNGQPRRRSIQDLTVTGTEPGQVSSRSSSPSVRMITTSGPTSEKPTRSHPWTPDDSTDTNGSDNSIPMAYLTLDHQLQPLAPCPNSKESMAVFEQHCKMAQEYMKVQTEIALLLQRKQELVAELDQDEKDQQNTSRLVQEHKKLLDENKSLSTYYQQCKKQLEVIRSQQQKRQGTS
In short: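 Active site-directed competition binding panel (KinomeScan, 468 kinases). Test compound at 1 μM. Read-out is kinase binding remaining versus DMSO control, expressed as percent of control. Scores above 35% are treated as weak binding.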

[8] = target: Serine/threonine-protein kinase D1 (Homo sapiens) (UniProt Q15139); test: Binding affinity to wild-type human partial length PRKD1 (G551 to E870 residues) expressed in bacterial expression system assessed as residual binding level at 1 uM by Kinomescan method relative to control
MDA-MB-231 = test: Antiproliferative activity against human MDA-MB-231 cells assessed as reduction in cell viability incubated for 72 hrs by cell-titer glo assay relative to control; assay type: functional
In short: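 Cells seeded at 2000 cells/well, dosed next day with a range of concentrations (DMSO 0.2% as control), 72 h exposure, viability read by CellTiter-Glo luminescence. Dose–response curves and GR values derived with the online GR calculator. Two independent experiments, each in technical triplicate.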

[9] = target: MAP/microtubule affinity-regulating kinase 4 (Homo sapiens) (UniProt Q96L34); test: Binding affinity to wild-type human partial length MARK4 (K29 to G340 residues) expressed in bacterial expression system assessed as residual binding level at 1 uM by Kinomescan method relative to control
Sequence of MAP/microtubule affinity-regulating kinase 4 (Homo sapiens) (Q96L34 whole entry, the tested form may be a part): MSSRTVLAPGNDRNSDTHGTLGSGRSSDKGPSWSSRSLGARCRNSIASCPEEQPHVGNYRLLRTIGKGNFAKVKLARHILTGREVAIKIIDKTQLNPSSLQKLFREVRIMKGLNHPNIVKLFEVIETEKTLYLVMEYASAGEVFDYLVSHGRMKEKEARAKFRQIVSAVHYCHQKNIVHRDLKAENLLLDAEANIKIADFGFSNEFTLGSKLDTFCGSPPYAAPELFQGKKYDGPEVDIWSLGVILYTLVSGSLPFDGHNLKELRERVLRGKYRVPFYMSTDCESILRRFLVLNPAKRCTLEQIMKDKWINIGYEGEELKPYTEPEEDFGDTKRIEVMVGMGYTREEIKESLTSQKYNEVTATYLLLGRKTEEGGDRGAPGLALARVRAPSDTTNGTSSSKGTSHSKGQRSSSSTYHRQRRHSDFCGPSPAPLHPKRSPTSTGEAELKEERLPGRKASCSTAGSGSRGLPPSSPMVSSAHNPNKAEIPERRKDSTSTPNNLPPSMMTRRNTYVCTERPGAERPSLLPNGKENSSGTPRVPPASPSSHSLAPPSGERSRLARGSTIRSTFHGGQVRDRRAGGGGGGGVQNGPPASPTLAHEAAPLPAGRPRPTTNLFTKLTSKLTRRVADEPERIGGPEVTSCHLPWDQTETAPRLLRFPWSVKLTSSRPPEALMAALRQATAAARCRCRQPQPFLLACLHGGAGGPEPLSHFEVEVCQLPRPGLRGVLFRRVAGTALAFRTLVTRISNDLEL

[10] = target: High affinity nerve growth factor receptor (Homo sapiens) (UniProt P04629); test: Binding affinity to wild-type human partial length TRKA (G475 to G790 residues) expressed in mammalian expression system assessed as residual binding level at 1 uM by Kinomescan method relative to control
[11] = system: Receptor-type tyrosine-protein kinase FLT3 (Homo sapiens), P36888 [D835Y]; test: Binding affinity to human partial length FLT3 D835Y mutant (Q580 to Y969 residues) expressed in bacterial expression system assessed as residual binding level at 1 uM by Kinomescan method relative to control; in short: as §1
[12] = system: Receptor-type tyrosine-protein kinase FLT3 (Homo sapiens), P36888 [D835H]; test: Binding affinity to human partial length FLT3 D835H mutant (V592 to Y969 residues) expressed in bacterial expression system assessed as residual binding level at 1 uM by Kinomescan method relative to control; in short: as §1
[13] = target: Serine/threonine-protein kinase RIO2 (Homo sapiens) (UniProt Q9BVS4); test: Binding affinity to wild-type human partial length RIOK2 (M1 to D313 residues) expressed in mammalian expression system assessed as residual binding level at 1 uM by Kinomescan method relative to control
Sequence of Serine/threonine-protein kinase RIO2 (Homo sapiens) (Q9BVS4 whole entry, looked up, the tested form may be a part): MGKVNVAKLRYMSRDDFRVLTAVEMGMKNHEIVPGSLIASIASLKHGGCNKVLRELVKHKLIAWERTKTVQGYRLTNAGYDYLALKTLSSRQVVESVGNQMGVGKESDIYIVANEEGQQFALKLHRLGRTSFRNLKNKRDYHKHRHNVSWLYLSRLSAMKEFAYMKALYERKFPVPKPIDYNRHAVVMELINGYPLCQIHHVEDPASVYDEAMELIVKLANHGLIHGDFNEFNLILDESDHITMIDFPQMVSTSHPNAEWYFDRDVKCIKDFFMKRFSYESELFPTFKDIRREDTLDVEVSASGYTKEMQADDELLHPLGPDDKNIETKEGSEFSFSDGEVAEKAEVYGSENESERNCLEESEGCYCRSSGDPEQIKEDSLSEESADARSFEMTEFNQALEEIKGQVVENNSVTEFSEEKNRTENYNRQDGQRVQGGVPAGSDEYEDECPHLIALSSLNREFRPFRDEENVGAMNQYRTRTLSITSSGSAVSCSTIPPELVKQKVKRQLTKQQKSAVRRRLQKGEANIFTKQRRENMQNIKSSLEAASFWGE

[14] = target: Vascular endothelial growth factor receptor 3 (Homo sapiens) (UniProt P35916); test: Binding affinity to wild-type human partial length FLT4 (E821 to E1196 residues) expressed in bacterial expression system assessed as residual binding level at 1 uM by Kinomescan method relative to control
[15] = target: Casein kinase I isoform gamma-2 (Homo sapiens) (UniProt P78368); test: Binding affinity to wild-type human full length CSNK1G2 (M1 to K415 residues) expressed in bacterial expression system assessed as residual binding level at 1 uM by Kinomescan method relative to control
In short: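 Active-site-directed KinomeScan competition binding panel covering 468 kinases, compound tested at 1 μM. Each readout is the kinase signal remaining with compound, expressed as a percentage of the DMSO control. […]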

[16] = target: Serine/threonine-protein kinase 32A (Homo sapiens) (UniProt Q8WU08); test: Binding affinity to wild-type human full length YANK1 (M1 to L396 residues) expressed in mammalian expression system assessed as residual binding level at 1 uM by Kinomescan method relative to control
[17] = target: Tyrosine-protein kinase FRK (Homo sapiens) (UniProt P42685); test: Binding affinity to wild-type human partial length FRK (A215 to F503 residues) expressed in bacterial expression system assessed as residual binding level at 1 uM by Kinomescan method relative to control
Sequence of Tyrosine-protein kinase FRK (Homo sapiens) (P42685 whole entry, the tested form may be a part): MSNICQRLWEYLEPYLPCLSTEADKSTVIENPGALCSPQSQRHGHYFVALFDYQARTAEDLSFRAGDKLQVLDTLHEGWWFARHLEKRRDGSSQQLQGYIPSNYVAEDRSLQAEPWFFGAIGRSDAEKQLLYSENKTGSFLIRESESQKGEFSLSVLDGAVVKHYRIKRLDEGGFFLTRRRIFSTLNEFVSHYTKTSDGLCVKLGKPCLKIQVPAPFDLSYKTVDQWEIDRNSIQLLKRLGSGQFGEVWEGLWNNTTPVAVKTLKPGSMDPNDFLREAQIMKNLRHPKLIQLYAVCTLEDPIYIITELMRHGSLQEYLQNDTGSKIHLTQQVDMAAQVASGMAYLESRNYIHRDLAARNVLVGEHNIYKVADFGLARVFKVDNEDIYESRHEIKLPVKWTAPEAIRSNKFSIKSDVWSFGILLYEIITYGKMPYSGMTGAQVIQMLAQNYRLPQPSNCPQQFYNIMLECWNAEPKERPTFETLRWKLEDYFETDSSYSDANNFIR
In short: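 Active-site-directed competition binding panel of 468 kinases (KinomeScan), compound at 1 μM. The read-out is kinase remaining bound, given as a percentage of the DMSO control. […]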

[18] = system: Hepatocyte growth factor receptor (Homo sapiens), P08581 [M1250T]; test: Binding affinity to human partial length MET M1250T mutant (D1010 to S1367 residues) expressed in bacterial expression system assessed as residual binding level at 1 uM by Kinomescan method relative to control; in short: as §1
[19] = target: Tyrosine-protein kinase SYK (Homo sapiens) (UniProt P43405); test: Binding affinity to wild-type human partial length SYK (D354 to N635 residues) expressed in bacterial expression system assessed as residual binding level at 1 uM by Kinomescan method relative to control
[20] = target: Ribosomal protein S6 kinase alpha-2 (Homo sapiens) (UniProt Q15349); test: Binding affinity to wild-type human partial length C-terminal RSK3 kinase domain 2 (V403 to K700 residues) expressed in bacterial expression system assessed as residual binding level at 1 uM by Kinomescan method relative to control

Structure (SMILES): C=CC(=O)Nc1ccccc1Nc1nc(Nc2ccc(N3CCN(C)CC3)cc2)ncc1C(=O)Nc1c(C)cccc1Cl
- Activity [1]: 100%
- Activity [2]: 100%
- Activity [3]: 100%
- Activity [4]: 100%
- Activity [5]: 100%
- Activity [6]: 79%
- Activity [7]: 99%
- Activity [8]: 100%
- Emax (MDA-MB-231): -0.4
- Activity [9]: 95%
- Activity [10]: 100%
- Activity [11]: 100%
- Activity [12]: 95%
- Activity [13]: 100%
- Activity [14]: 100%
- Activity [15]: 100%
- Activity [16]: 100%
- Activity [17]: 5.1%
- Activity [18]: 100%
- Activity [19]: 100%
- Activity [20]: 100%
